# A selection: hits, their analogues and other compounds. The true share with any hit is near 3%.
# S100A4 inh HTS: S100A4-myosin IIA interaction inhibition. S100A4/TAMRA-MyoIIA peptide fluorescence polarization. inhibition, % at 10.7 µM. P26447. 360,000 tested, 0.14% active;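 active = mean inhibition of at least 70% across replicates, with every replicate also reaching that level; inconclusive = mean inhibition reaches 70% but some replicates fall short; inactive = mean inhibition below 70%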
# Target sequence (P26447 whole entry, looked up): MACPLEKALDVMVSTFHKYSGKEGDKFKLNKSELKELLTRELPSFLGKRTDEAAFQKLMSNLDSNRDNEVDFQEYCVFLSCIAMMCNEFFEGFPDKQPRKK
#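 assay system = human S100A4 monomer with TAMRA-labelled myosin IIA peptide | also added = labelled myosin peptide probe, 5 nM | incubation = 5 min between mix addition and reading | control set = DMSO and TFP controls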
# rRNA inh HTS: selective bacterial rRNA inhibition in E. coli. E. coli WT GFP vs humanized-ribosome RFP mutants, fluorescence, 24 h; hits give low values; DMSO median 0, no signal -100. GFP signal change (wild-type ribosome), % (test concentration not listed). 350,000 tested, 1.6% active. AID 720706;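 active = significant combined selectivity score with lowered wild-type GFP, culture density cut under 30%, mutant RFP and density less affected; inactive = any of these conditions unmet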
# Cneo AK release: causes C. neoformans cell lysis; adenylate kinase release luminescence, 4 h; normalised: neutral wells 0, clomiphene wells 100; lysis activity, % at 15 µM; 360,000 tested, 0.2% active;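 active = mean lysis activity across replicates of at least 80%, whatever share of replicates individually reach that level; inactive = mean lysis activity below 80%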
#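 Assay system: Cryptococcus neoformans yeast cells / Dosing: single-point compound dose / Timing: 4 h at 37 °C static, read 1 h later / Measured by: luminescence of released adenylate kinase using an AK detection reagent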
# Statin myotox sup: suppression of simvastatin myotoxicity | 330,000 tested, 0.78% active | AID 602340 | rescue of ATP level, % at 7.49 µM | C2C12 myotubes + simvastatin, ATP luminescence, 48 h; scaled: DMSO 0, geranylgeraniol control 100;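 active = mean ATP rescue above about 67%, or every replicate alone reaching that limit, limit read from the data, passing the limit was not always enough; inconclusive = no clear call, values can overlap the other calls; inactive = mean under the limit and some replicate under it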;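 note: myotubes were challenged with 10 µM simvastatin during compound exposure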
# SIRT5 inh: blocks human SIRT5 desuccinylation of peptide; 330,000 tested, 1.1% active; Q9NXA8; AID 652115; inhibition, % at 15 µM; Purified SirT5, succinyl-peptide AMC, trypsin-coupled fluorescence; in the data active = inhibition above about 15%; inconclusive = no clear call, values can overlap the other calls
# Target sequence (Q9NXA8 whole entry, looked up): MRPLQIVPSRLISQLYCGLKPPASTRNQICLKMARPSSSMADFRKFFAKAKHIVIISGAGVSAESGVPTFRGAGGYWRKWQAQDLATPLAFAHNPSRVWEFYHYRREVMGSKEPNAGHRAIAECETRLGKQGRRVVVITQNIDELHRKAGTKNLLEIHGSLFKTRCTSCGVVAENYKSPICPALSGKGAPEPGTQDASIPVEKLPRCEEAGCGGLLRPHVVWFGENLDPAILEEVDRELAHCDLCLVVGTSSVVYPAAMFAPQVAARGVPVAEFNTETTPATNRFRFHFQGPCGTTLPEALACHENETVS
# PGC1a acetyl inh: lowers PGC1a acetylation signal in U2OS cells | inhibition, % at 15.6 µM | AID 651687 | 350,000 tested, 0.17% active | AlphaScreen anti-acetyl-lysine; with virally co-expressed GCN5 acetyltransferase;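 active = every replicate shows inhibition of at least 40%; inconclusive = mean inhibition at least 40% but some replicate below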
# Numbers stand for hits; i = inactive; ? = inconclusive; nt = no result shown; ! = not active in a repeat.
SMILES,S100A4 inh HTS,rRNA inh HTS,Cneo AK release,Statin myotox sup,SIRT5 inh,PGC1a acetyl inh
CC(C)NC(=O)N(C)C[C@@H]1OCCCC[C@H](C)Oc2ccc(NC(=O)c3ccccc3)cc2C(=O)N([C@H](C)CO)C[C@@H]1C,nt,i,nt,nt,nt,i
O=C(CC1CC1)N1[C@H](CO)[C@@H](c2ccccc2)C12CN(Cc1ccccc1F)C2,i,i,nt,nt,i,i
Cc1cc(NC(=O)COC(=O)CSCc2ccc(Cl)c(Cl)c2)no1,i,-22,i,i,i,nt
COc1ccccc1CNC(=O)C[C@@H]1C[C@@H]2c3cc(NC(=O)Nc4ccccc4F)ccc3O[C@@H]2[C@H](CO)O1,i,i,102.6,i,i,i
C[C@@H]1CN([C@@H](C)CO)C(=O)Cc2cc(NS(=O)(=O)c3ccc(F)cc3)ccc2O[C@@H]1CN(C)CC1CCCCC1,i,i,i,i,i,i
C[C@@H]1CCCCO[C@H](CN(C)Cc2ccncc2)[C@@H](C)CN([C@H](C)CO)C(=O)c2cc(N(C)C)ccc2O1,i,i,109.5,i,i,i
O=C(c1cccnc1)N1CC[C@@H]2[C@@H](CO)Nc3ccc(C#Cc4cccnc4)cc3[C@@H]21,i,i,nt,nt,i,i
O=C(NCC1CC1)[C@@H]1[C@@H](CO)[C@@H]2Cn3c(ccc(-c4cccnc4)c3=O)[C@H]1N2Cc1nccs1,i,i,i,i,i,nt
O=C(O)CCCn1cc(NC(=O)COc2ccccc2)cn1,i,i,i,i,i,nt
CC(=O)Nc1ccc(NC(=O)C(C)OC(=O)CCCc2c[nH]c3ccccc23)cc1 (stereo not drawn),i,i,i,i,i,nt
C[C@@H]1CN([C@@H](C)CO)S(=O)(=O)c2ccc(Br)cc2O[C@H]1CN(C)CC1CCCC1,i,i,i,i,i,i
COCC(=O)N(C)C[C@H]1Oc2cc(C#CCC(C)C)ccc2S(=O)(=O)N([C@H](C)CO)C[C@@H]1C,i,i,i,i,i,i
CN(Cc1ccccc1)C(=O)C(C(=O)c1ccc(F)cc1)n1cc(Cl)ccc1=O (stereo not drawn),i,-29.8,nt,nt,i,i
C[C@H](CO)N1C[C@H](C)[C@H](CN(C)Cc2ccc(Oc3ccccc3)cc2)Oc2c(NS(=O)(=O)c3cccs3)cccc2C1=O,i,i,i,i,i,i
COc1cc2c(cc1OC)CN(C(=O)[C@@H]1[C@H]3C(=O)O[C@H](c4ccccc4)[C@H](c4ccccc4)N3[C@H](c3ccc(OCCO)cc3)[C@@]13C(=O)Nc1ccc(C#CCNC(N)=O)cc13)CC2,i,nt,i,nt,22.9,nt
CC(C)NC(=O)Nc1cccc2c1O[C@H](CN(C)C)[C@@H](C)CN(C)C2=O,nt,i,nt,nt,nt,nt
CSc1ccccc1C(=O)N1CCN(c2ccc(F)cc2)CC1,nt,nt,i,i,nt,i
Cc1ccc(S(=O)(=O)N(C)C[C@@H]2Oc3ccc(NS(=O)(=O)c4cn(C)cn4)cc3CC(=O)N([C@H](C)CO)C[C@@H]2C)cc1,nt,i,nt,i,nt,i
C/C(N)=C(/C#N)C(=O)COC(=O)c1cc2c(s1)CCC(C)C2 (stereo not drawn),i,-29,nt,nt,i,nt
COC(=O)CNC(=O)C1CCCN1C(=O)CNC(=O)OCc1ccccc1 (stereo not drawn),i,i,nt,nt,i,nt
CCS(=O)(=O)c1ccc2oc(SCC(=O)NCCc3ccc(OC)cc3)nc2c1,i,i,nt,nt,i,nt
O=S(=O)(Nc1cccc2cccnc12)c1ccc(S(=O)(=O)N2CCCC2)cc1,nt,nt,i,70,nt,i
C[C@H](CO)N1C[C@H](C)[C@H](CN(C)CC2CC2)OCc2ccccc2-c2c(n(C)c3ccccc23)C1=O,89.7,i,i,i,i,i
CC(C)C[C@@H]1COc2cc(NC3CC3)ccc2S(=O)(=O)N1,i,i,nt,nt,i,nt
COc1ccccc1NS(=O)(=O)c1cccc(-n2c(O)c(C=Nc3ccccc3C(=O)O)c3ccccc3c2=O)c1,i,-25,i,nt,i,i
SMILES,S100A4 inh HTS,rRNA inh HTS,Cneo AK release,Statin myotox sup,SIRT5 inh,PGC1a acetyl inh
Cc1noc(C)c1S(=O)(=O)N(C)C[C@H]1OCCCC[C@H](C)Oc2ccc(NC(=O)Nc3ccccc3)cc2C(=O)N([C@H](C)CO)C[C@H]1C,i,i,i,nt,i,i
O=C(COc1ccc(Cl)cc1Cl)Nc1ccc(CN2CCCCC2)cc1,i,i,i,i,112,i
CC(/C=C1\SC(=S)N(NS(=O)(=O)c2ccccc2)C1=O)=C\c1ccccc1,i,-43,i,i,i,i
O=C1C=CC(=O)c2c(O)c(N3CCN(CCO)CC3)c(Cl)c(O)c21,i,i,nt,i,i,51
CN(C)c1ccc(C=c2c3cc(O)ccc3n3c2cc(-c2ccccc2)[n+]3C)cc1,78.9,i,nt,nt,i,nt
Nc1nonc1-c1nc2ccccc2n1Cc1ccc(F)cc1Cl,nt,nt,i,116,nt,i
CN(CCOc1ccc(Cl)c(Cl)c1)Cc1ccccc1,i,-30,i,i,i,i
COCCCNCCOc1ccc(C(C)(C)c2ccccc2)cc1,i,i,nt,nt,i,nt
O=C(CSc1nc2ccccc2s1)NCc1cc([N+](=O)[O-])ccc1O,i,-31,i,i,i,i
COCC(=O)Nc1ccc2c(c1)OC[C@@H](C)N(Cc1cc(F)ccc1F)C[C@H](C)[C@H](OC)CN(C)C2=O,i,i,i,i,i,i
CCCC(=O)Nc1ccc2c(c1)C(=O)N(C)[C@@H]1CC[C@@H](CC(=O)Nc3cn(C)nc3C)O[C@@H]1CO2,i,i,i,i,i,i
CCOc1cc2c(cc1OCC)CN(C(=O)c1cccc(S(=O)(=O)N3CCCC3)c1)CC2,i,-19,i,i,i,i
Cc1cc(N)n(-c2ccc(C)c(C)c2)n1,i,i,nt,i,i,i
COCC(=O)N1C[C@H]2[C@@H](c3ccccc31)[C@H](CO)N2C(=O)c1ccncc1,i,i,i,i,i,i
COc1ccc(N2CN=C3SCC(=O)N3C2)cc1,nt,nt,i,105.6,nt,i
CC1CCN(C(=O)N2c3ccccc3Sc3ccccc32)CC1,nt,nt,i,i,nt,i
Cc1cc(C)c(C)c(S(=O)(=O)NCC(=O)N2CCCC2)c1C,nt,nt,i,115,nt,i

# Bioassay records deposited in PubChem BioAssay by Broad Institute.
